Measured values of several laboratories.
Compare with care: the assays were run in different laboratories.
Target: Mitogen-activated protein kinase kinase kinase 3 (MAP3K3, Homo sapiens, UniProt Q99759)
Residues used in one study (Q99759 1-626): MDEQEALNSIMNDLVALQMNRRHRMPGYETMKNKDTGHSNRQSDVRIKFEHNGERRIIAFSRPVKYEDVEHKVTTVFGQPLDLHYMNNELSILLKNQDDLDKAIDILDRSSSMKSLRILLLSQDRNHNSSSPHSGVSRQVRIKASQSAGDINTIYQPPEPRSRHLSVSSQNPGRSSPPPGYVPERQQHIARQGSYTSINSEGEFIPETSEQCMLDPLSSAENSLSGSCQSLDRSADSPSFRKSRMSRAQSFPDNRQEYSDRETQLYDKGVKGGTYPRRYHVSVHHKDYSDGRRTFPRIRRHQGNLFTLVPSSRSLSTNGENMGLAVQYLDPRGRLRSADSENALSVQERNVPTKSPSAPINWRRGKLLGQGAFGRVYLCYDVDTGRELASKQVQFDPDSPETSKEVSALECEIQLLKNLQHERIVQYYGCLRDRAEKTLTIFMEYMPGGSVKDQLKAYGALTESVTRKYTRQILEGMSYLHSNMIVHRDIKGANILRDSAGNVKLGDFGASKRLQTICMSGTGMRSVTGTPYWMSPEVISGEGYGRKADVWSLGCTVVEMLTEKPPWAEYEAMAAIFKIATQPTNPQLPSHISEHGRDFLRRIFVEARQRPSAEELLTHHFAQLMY

Structure (SMILES)	observed	action	method	concentration	quantity	result
CC(C)(C)c1nc2c(s1)c1nc(N)ncc1c1ccc(NS(=O)(=O)c3c(F)cccc3F)c(F)c12	enzyme activity	inhibitor	radiometric	1 µM	remaining activity	117%
Cc1nc(C2CCN(C(=O)c3ccc(OC(F)(F)F)cc3N)CC2)c2ncc(N3CCN(C)CC3)cc2n1	cell-free assay	–	competition with immobilised ligand	1 µM	remaining binding	92%
O=C1Nc2ccc(Cl)cc2C1=Cc1cc(Cl)c(O)c(Cl)c1	cell-free assay	–	–	0.5 µM	remaining signal	101%
Cc1sc(C(=O)NC2COC2)cc1-n1cc(NC(=O)Nc2c(F)cccc2Cl)cn1	enzyme activity	inhibitor	–	10 µM	remaining activity	113%
Cc1ccc(NC(=O)c2ccc(CN3CCN(C)CC3)cc2)cc1Nc1nc(-c2cccnc2)cs1	cell-free assay	–	–	0.5 µM	remaining signal	108%
O=C(NCc1ncc(C(F)(F)F)cc1Cl)c1ccc2c(c1)C1(CCS(=O)(=O)CC1)[C@H](C1CC1)N2S(=O)(=O)c1ccc(F)cc1	cell-free assay	–	competition with immobilised ligand	1 µM	remaining binding	74%
O=C(Nc1cnn(-c2csc(C(=O)NC3COC3)c2)c1)Nc1ccccc1Cl	enzyme activity	inhibitor	–	5 µM	remaining activity	113%
O=C(NS(=O)(=O)c1ccc(NCC2CCOCC2)c([N+](=O)[O-])c1)c1ccc(N2CCN(Cc3ccc(C(F)(F)F)cc3-c3ccc(Cl)cc3)CC2)cc1Oc1cnc2[nH]ccc2c1	cell-free assay	–	competition with immobilised ligand	1 µM	remaining binding	82%
c1cnn2ncc(-c3ccnc(N4CCC45COC5)n3)c2c1	binding	–	–	1 µM	remaining binding	40%
CC(C)(O)[C@H]1CC[C@H](Nc2ccc3ncc(-c4cccc(C(F)(F)F)c4)n3n2)CC1	enzyme activity	inhibitor	–	1 µM	remaining activity	92.2%
Cc1ccc(C(=O)Nc2ccc(CN3CCN(C)CC3)c(C(F)(F)F)c2)cc1C#Cc1cnc2cccnn12	enzyme activity	inhibitor	–	23.5 nM	remaining activity	34%
COc1ccc(F)cc1C(=O)NCc1ccc(-c2nn([C@@H](C)C(F)(F)F)c(N)c2C(N)=O)cc1	target engagement in cells	inhibitor	chemoproteomics	10 nM	inhibition	4.7%
CN([C@@H]1CCc2c(CC(=O)O)c3cc(S(C)(=O)=O)ccc3n2C1)S(=O)(=O)c1ccc(F)cc1	cell-free assay	–	competition with immobilised ligand	1 µM	remaining binding	85%
CN1CC(Oc2cnc(C#N)cc2-c2ccn3nc(NC(=O)C4CC4)cc3c2)C1	enzyme activity	inhibitor	–	1 µM	inhibition	3%
CS(=O)(=O)CCNCc1ccc(-c2ccc3ncnc(Nc4ccc(OCc5cccc(F)c5)c(Cl)c4)c3c2)o1	cell-free assay	–	–	0.5 µM	remaining signal	110%
CS(=O)(=O)c1cc(C2(NC(=O)c3cncc4c3cnn4-c3ccc(F)cc3)CC2)ccn1	cell-free assay	–	competition with immobilised ligand	1 µM	remaining binding	92%
